Most compounds without a hit are left out; they make up all but 4.8% or so of the library.
NF-kB neuron act = activators of NF-kB expression in neurons, primary screen, cell-based, HTS | fold change at 12.5 µM | human neuronal cells, NF-kB reporter expression; active compounds read high | AID 1239, 2008 | 1.6% of 190,000 active; in the data active = fold change above about 3.3
APP 5'UTR act = activators of APP 5'UTR luciferase reporter, primary screen, SH-SY5Y cells | 1% of 190,000 active | AID 1276, 2008 | activation, % at 2 µM | SH-SY5Y APP 5'UTR luciferase reporter, luminescence; zero percent = DMSO vehicle wells;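 active = activation above a set limit, based on mean plus 3 SD of controls, cut at about 140% in these data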
FLuc inhib CS = firefly luciferase enzyme inhibitors, primary screen, artefact control for luciferase-based inhibitor screens, biochemical, luminescence, ATPLite | 1.5% of 200,000 active | 10 min | AID 1006, 2008 | Luciferin 4-monooxygenase (Photinus pyralis), P08659 | inhibition, % at 10 µM;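 active = inhibition above about 50% when tested at 10 µM, limit read from the data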
Target sequence (P08659 whole entry, looked up): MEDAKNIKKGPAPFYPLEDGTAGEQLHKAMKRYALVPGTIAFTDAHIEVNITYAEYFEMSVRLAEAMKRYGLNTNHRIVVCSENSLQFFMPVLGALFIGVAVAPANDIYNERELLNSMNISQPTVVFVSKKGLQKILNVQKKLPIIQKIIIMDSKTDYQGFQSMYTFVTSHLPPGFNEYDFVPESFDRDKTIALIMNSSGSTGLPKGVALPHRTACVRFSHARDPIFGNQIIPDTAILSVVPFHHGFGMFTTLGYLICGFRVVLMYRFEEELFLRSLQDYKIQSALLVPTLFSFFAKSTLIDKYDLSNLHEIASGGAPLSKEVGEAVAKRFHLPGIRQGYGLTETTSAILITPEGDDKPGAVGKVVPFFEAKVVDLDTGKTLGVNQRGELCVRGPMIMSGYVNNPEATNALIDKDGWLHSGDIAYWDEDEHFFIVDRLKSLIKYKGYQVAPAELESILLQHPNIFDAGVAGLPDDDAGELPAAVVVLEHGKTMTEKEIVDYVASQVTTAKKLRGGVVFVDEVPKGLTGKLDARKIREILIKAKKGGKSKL
FLuc stim CS = FLuc activators, initial screening, artefact control for FLuc-dependent activation tests, biochemical, ATPlite luminescence; ATPlite luciferase biochemical, 10 min; 0 = ATP-free wells, 1 = DMSO control; activation factor at 10 µM; 200,000 tested, under 10 active;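 active = luciferase activation factor, scaled between plate controls, of at least 2 with compound at 10 µM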
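Assay system: Luciferase/luciferin detection reagent, cell-free biochemical luciferase assay / Read-out: luciferase activation / Benchmarks: No-ATP low control, compound-free enzyme-plus-ATP high control / Medium: PBS buffer for ATP / Detection: luminescence measurement of luciferase light output / Schedule: 10 min at ambient temperature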
STAT1 act = STAT1 signaling activators, primary screen, cell-based, HTS, luciferase reporter; AID 932, 2007; NIH 3T3 STAT1-luciferase reporter, IFN-gamma, luminescence; 100% = IFN-gamma alone, no compound; activation (% of control), % at 5.5 µM; 2.6% of 200,000 active;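 active = activation above the screen-wide mean activation plus 3 SD, cut at about 130% in these data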;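 also: raw ratio to IFN-gamma control signal so 100% means no change and 0% no light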
APP transl inh = inhibitors of APP translation via 5'UTR reporter, primary screen, APP 5'UTR luciferase, SH-SY5Y cells. SH-SY5Y APP 5'UTR-luciferase reporter, luminescence. inhibition, % at 2 µM. 0.82% of 190,000 active;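 active = inhibition above a set limit, derived from the sample mean plus 3 SD, cut at about 45% in these data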
STAT1 act conf = STAT1 signaling activators, confirmation, cell-based, HTS, luciferase reporter; shares compounds with STAT1 act; NIH 3T3 STAT1-luciferase reporter, IFN-gamma potentiation, luminescence; 100% = IFN-gamma EC80 alone, no compound; activation (% of control), % at 5.7 µM; 97% of 1,200 active;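 active = activation above a set limit carried over from the earlier primary STAT1 screen, cut at about 140% in these data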;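 also: simple ratio to median IFN-gamma plus DMSO wells so 0% means no light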
NFkB act STAT1ct = NF-kB reporter activators, TNF-alpha stimulated, counter-screen for STAT1 activator project, cell-based, HEK293T, luciferase luminescence | 100% = TNF-alpha with vehicle only | activation (% of control), % at 5.7 µM | shares compounds with STAT1 act | 43% of 1,200 active | AID 1306, 2008;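 active = activation above the mean of solvent-only control wells plus 3 SD, set per campaign, cut at about 130% in these data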;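 also: TNF-alpha given at a submaximal dose yielding about 80% of full reporter signal; values are well signal over median control so 100% means no change and 0% no light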
STAT3 act STAT1c = STAT3 reporter activation by STAT1 hits, confirmation, counter-screen for STAT1 activator project, U3A cells, luciferase, luminescence; shares compounds with STAT1 act; IL-6; cells lack STAT1; 100 = IL-6 alone, no compound effect; activation (% of control), % at 5.7 µM; 46% of 1,200 active;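 active = activation above the solvent-only control well mean plus 3 SD, set per plate batch, cut at about 110% in these data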;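 also: 0% = no luminescence and 100% = median IL-6 plus DMSO wells; higher means more STAT3 reporter activation so hits are non-selective activators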
Numbers without * were called inactive; nt = no result shown.

SMILES	NF-kB neuron act	APP 5'UTR act	FLuc inhib CS	FLuc stim CS	STAT1 act	APP transl inh	STAT1 act conf	NFkB act STAT1ct	STAT3 act STAT1c
COc1ccc(/C=C2\C(=O)OCc3cc(OC)c(OC)cc32)cc1OC	1.2	-6	22	0.8	93	6	nt	nt	nt
Nc1nc(-c2ccccc2)nc2sc3c(c12)CCCC3	11*	180*	85*	0.1	191*	-180	249*	136*	139*
Cc1ccc(-n2ncc3c(N4CCN(c5ccccc5)CC4)ncnc32)c(C)c1	0.35	38	-4	1	94	-38	nt	nt	nt
N#CCOc1ccc2oc(-c3ccco3)cc(=O)c2c1	1.4	20	3	1	121	-20	nt	nt	nt
CN(Cc1nccn1C)C(=O)CC1C(=O)NCCN1CC(c1ccccc1)c1ccccc1 (stereo not given)	1.1	-10	-5	1	99	10	nt	nt	nt
O=C(NN=C1CCCC1)c1cccs1	1.1	88	-4	1	156*	-88	114	109	100
O=C1c2cc([N+](=O)[O-])cc3cc([N+](=O)[O-])cc(c23)C(=O)N1c1ccccn1	0.86	7	-2	1	73	-8	nt	nt	nt
COC(=O)c1ccc(COc2ccccc2/C=C(\C#N)C(=O)Nc2ccc(C)cc2)cc1	1.1	19	4	1	151*	-19	195*	135*	106
CCN(C(=O)CN1CCN(c2ccc(O)cc2)CC1)c1c(N)n(Cc2ccccc2)c(=O)[nH]c1=O	1.1	2	-7	1.1	102	-2	nt	nt	nt
CCC1(c2ccc(F)cc2)NC(=O)N(CC(=O)Nc2ccc(-c3nc4ccc(C)cc4s3)cc2)C1=O (stereo not given)	1.1	214*	27	0.7	169*	-214	201*	133	112*
CCOc1cc(C(=O)NC(C)c2ccncc2)cc(OCC)c1OCC (stereo not given)	1.2	5	-7	1.1	104	-5	nt	nt	nt
O=C(O)CCC(=O)NNc1ccccc1[N+](=O)[O-]	1.1	15	-6	1.1	98	-15	nt	nt	nt
O=C(N/N=C/c1ccc(Cl)cc1Cl)c1cccc(F)c1	1.6	127	26	0.7	160*	-127	212*	142*	107
CCOC(=O)c1sc(NC(=O)c2ccc(C)s2)cc1C	3	172*	62*	0.4	175*	-172	193*	138*	95
Clc1ccc(SCc2cc(-c3ccccc3)no2)cc1	1.4	5	-6	1.1	108	-5	nt	nt	nt
Cc1ncsc1C(=O)Nc1nc2c(s1)CC(C)CC2 (stereo not given)	4.6*	121	58*	0.4	152*	-121	179*	123	100
CCOC(=O)N1C(=O)C2(CCCCC2)N(c2ccccc2Cl)C1=S	1	3	-5	1.1	115	-3	nt	nt	nt
O=C(NC1=NCCS1)c1csc2ccccc12	6.8*	105	55*	0.4	152*	-105	199*	126	118*
NNc1nc2c(F)cc(F)cc2s1	1.3	167*	-6	1.1	156*	-167	128	121	116*
O=C(C1CCC(CNS(=O)(=O)c2cccc3nsnc23)CC1)N1CCN(c2ccccn2)CC1 (stereo not given)	0.48	7	-8	1.1	66	-7	nt	nt	nt
Cc1cccc(/C=N\NC(=O)c2ccc(Cl)cc2)c1O	4.3*	2	23	0.8	155*	-2	161*	124	95
CCOC(=O)c1[nH]c(C)c(C(=O)NCCC2=CCCCC2)c1C	1.5	30	-2	1	122	-30	nt	nt	nt
CC(=O)Nc1ccc(-c2csc(Nc3cccc(C)n3)n2)cc1	6.2*	168*	-6	1.1	160*	-168	184*	129	100
CC(Cc1ccsc1)NC(=O)CCc1nnc(COc2ccccc2)o1 (stereo not given)	1.7	23	-3	1	98	-23	nt	nt	nt
COc1ccc(/C=C2\OC(=O)c3c(OC)cccc32)cc1OC	3	101	50*	0.5	169*	-101	209*	139*	112*
SMILES	NF-kB neuron act	APP 5'UTR act	FLuc inhib CS	FLuc stim CS	STAT1 act	APP transl inh	STAT1 act conf	NFkB act STAT1ct	STAT3 act STAT1c
Cc1cccc(N2CCN(CC(=O)Nc3nccs3)CC2)c1C	1.1	8	-8	1.1	101	-8	nt	nt	nt
COc1ccc(CCN2C(=O)CC(Cc3ccc(C)cc3)C2=O)cc1OC (stereo not given)	1	9	-5	1	97	-9	nt	nt	nt
COc1ccc(N/C=C/C(=O)c2ccc(C)cc2)c([N+](=O)[O-])c1	nt	130	nt	nt	153*	-130	218*	121	99
CCCCCCOC(=O)Nc1ccc(S(=O)(=O)Nc2cccc([N+](=O)[O-])c2)cc1	0.99	-3	-8	1.1	97	3	nt	nt	nt
C=CCN1C=CC(=C/C=C(/C#N)C(=O)OCC)C=C1	4.6*	143*	82*	0.2	175*	-143	210*	133*	117*
Cc1nonc1C1CCCN1C(=O)c1cc(COc2ccc(F)cc2F)on1 (stereo not given)	2.7	101	-2	1	168*	-101	183*	137*	110
CCN(CC)S(=O)(=O)c1cnccc1N1CCN(c2cccc(Cl)c2)CC1	0.76	-13	-6	1.1	94	13	nt	nt	nt
Cc1ccc2nc(-c3ccc(NC(=O)CSc4ccccc4)cc3)[nH]c2c1	3.5*	88	7	0.9	163*	-88	198*	108	107
COc1ccc(C(=O)NCCSc2ccccc2)cc1	5.7*	128	48	0.5	157*	-128	193*	96	112*
COc1cccc(-c2noc(-c3cccnc3)n2)c1	5.5*	107	44	0.6	159*	-107	188*	125	121*
COc1ccc(C(=O)NNC(=O)CN2CCN(c3nc(-c4ccccc4)cs3)CC2)cc1	1.1	-17	-2	1	98	17	nt	nt	nt
c1ccc(N2CCN(c3nc4cc5c(cc4s3)OCCO5)CC2)cc1	2.1	49	16	0.8	158*	-49	190*	125	85

Assay outcomes as filed in PubChem.
